Shown are actives, neighbours in structure and some others; about 3.5% of the full set was active somewhere.
ERAP1 HTS inh – inhibitors of human ERAP1 aminopeptidase; recombinant ERAP1, Leu-AMC fluorescence, 60 min; inhibition, % at 10.7 µM; hit rate 0.15% among 340,000;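 active means mean replicate inhibition of at least 30%, or all replicates individually reaching that 30% level; inactive means mean below 30% and not every replicate reaching it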;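 further: 0% = neutral control wells and 100% = L-leucinethiol positive control wells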
HIV Env fusion – HIV envelope-mediated fusion inhibition; inhibition, % at 12.3 µM; HeLa-JRFL Env/CEM21 cell fusion, luciferase; hit rate 1.1% among 360,000;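 active means mean replicate inhibition score of at least 50 and every replicate individually at or above 50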;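 further: 0% = plate neutral controls and 100% = maraviroc near 300 nM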
FGF22 binding – binders of recombinant human FGF22 by thermal shift. AID 651658. activity (Tm shift, normalised), % at 9.99 µM. hit rate 1.5% among 340,000. SYPRO orange fluorescence; percent of sucrose octasulfate shift, DMSO zero;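 active means mean Tm shift, scaled 0 neutral to 100 positive control, at about 1.3% or above, every replicate too, limit read from the data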
Target sequence (Q9HCT0 whole entry, looked up): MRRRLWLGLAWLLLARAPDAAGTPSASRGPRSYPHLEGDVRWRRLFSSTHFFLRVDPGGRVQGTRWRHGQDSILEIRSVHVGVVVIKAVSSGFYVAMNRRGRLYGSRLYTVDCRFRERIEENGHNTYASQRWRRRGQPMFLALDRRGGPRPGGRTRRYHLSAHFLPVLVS
PGC1a acetyl inh – PGC1a acetylation modulation, inhibitor mode; U2OS PGC1a acetylation, AlphaScreen anti-acetyl-lysine; with virally co-expressed GCN5 acetyltransferase; inhibition, % at 15.6 µM; hit rate 0.17% among 350,000; AID 651687;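 active means every replicate shows inhibition of at least 40%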;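 further: 0% = neutral control wells and 100% = positive control wells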
Cneo AK release – Cryptococcus neoformans lysis via adenylate kinase release; hit rate 0.2% among 360,000; C. neoformans lysis, adenylate kinase release luminescence, 4 h; normalised: neutral wells 0, clomiphene wells 100; lysis activity, % at 15 µM; AID 651654;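 active means mean lysis activity across replicates of at least 80%, whatever share of replicates individually reach that level; inactive means mean lysis activity below 80%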
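Material: C. neoformans cells | Amount: Yeast cell density of 5 × 10^6 cells/mL | Medium: Fresh YPD growth medium | Dosing: Single dose | Times: Static 4 h at 37 °C with compound, 1 h detection | Detection: AK luminescence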
rRNA inh HTS – selective bacterial rRNA inhibition in E. coli; hit rate 1.6% among 350,000; GFP signal change (wild-type ribosome), % (no concentration beside the values); AID 720706; E. coli WT GFP vs humanized-ribosome RFP mutants, fluorescence, 24 h; stronger effect = lower value; DMSO median 0, no signal -100;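 active means significant combined selectivity score with lowered wild-type GFP, culture density cut under 30%, mutant RFP and density less affected; inactive means any of these conditions unmet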
Active calls of the source: *; i = inactive; . = no result shown; [ ] = dose if it differs, or a comment.

SMILES	ERAP1 HTS inh	HIV Env fusion	FGF22 binding	PGC1a acetyl inh	Cneo AK release	rRNA inh HTS
CSc1ncc(Cl)c(C(=O)Nc2cccc(C)c2)n1	.	6	.	.	.	.
C[C@H]1CN([C@@H](C)CO)C(=O)c2cc(NC(=O)C3CCCCC3)ccc2O[C@@H]1CN(C)Cc1ccncc1	-3	55*[16.7 µM]	1	.	2	6
COCC(=O)N(C)C[C@H]1Oc2ncc(-c3ccccc3F)cc2C(=O)N([C@@H](C)CO)C[C@H]1C	2	-13[16.7 µM]	0	7	87*	3
CC(C)CC#Cc1ccc2c(c1)O[C@@H](CN(C)S(=O)(=O)c1ccc(F)cc1)[C@@H](C)CN([C@H](C)CO)S2(=O)=O	0	62*[16.7 µM]	0	-4	1	2
CC(C)C[C@@]12C(=O)N(c3cccc(F)c3)C(=O)N1[C@H](c1ccc(Cl)cc1)[C@@H]1C(=O)N(C3CCCCC3)C(=O)[C@@H]12	-3	95*	0	-4	1	10
O=C(Nc1ccc2c(c1)OCCO2)c1cc(-c2ccccc2)nc2ccccc12	.	-20	.	-27	1	.
CCC(=O)NC(c1ccccc1)c1c(O)ccc2ccccc12 (stereo not given)	-2	-3	0	-7	5	-32*
Cc1ccc2nc(-c3ccc4c(c3)OCCO4)cn2c1	1	34	0	0	-22	-13
O=C(COc1cc2oc(=O)c3c(c2cc1Cl)CCC3)NCCCn1ccnc1	2	-8	0	.	9	-17*
O=C(NCC(c1ccc(F)cc1)N1CCOCC1)c1ccc([N+](=O)[O-])o1 (stereo not given)	-2	-13	1	-9	-20	-18*
COc1ccc(C(=O)N2CCC(C)(C(=O)NS(=O)(=O)C3CC3)C2)cc1F (stereo not given)	2	-7	0	9	-2	4
CC1CCN(c2nc(-c3cccnc3)nc3scc(-c4ccccc4)c23)CC1	12	10	0	.	.	8
COc1ccc(-c2cc(-c3ccccc3)c(C#N)c(SCC(=O)O)n2)cc1	10	-1	0	9	-5	-52
CC(=O)N(Cc1ccccc1)C(CC(=O)NCc1ccccc1)C(=O)O (stereo not given)	0	-12	.	-14	-2	10
COc1ccc(NC(=O)N(C)C[C@@H]2Oc3c(NC(=O)c4nc5ccccc5s4)cccc3C(=O)N([C@H](C)CO)C[C@H]2C)cc1	-1	13[16.7 µM]	0	-3	-5	-3
CO[C@@H]1CN(C)C(=O)c2ccc(NC(=O)C3CC3)cc2OC[C@H](C)N(Cc2ccc(F)cc2)C[C@H]1C	3	.	0	.	86*	-5
CN(C)C1=NCC(CSC(=N)N)S1 (stereo not given)	.	-2	0	.	0	-37*
Cc1ccc(SC2CC(=O)N(c3ccc4c(c3)OCCO4)C2=O)cc1 (stereo not given)	-2	-5	43*	-9	.	-10
O=C(NC(=S)Nc1cc(Cl)ccc1N1CCOCC1)c1ccccc1[N+](=O)[O-]	1	i	0	.	340*	-6
CCc1cccc(C)c1NC(=O)c1cc(=O)[nH]c2ccc(S(=O)(=O)N3CCOCC3)cc12	95*	.	0	7	0	-3
CCN(CC(=O)NC1CCS(=O)(=O)C1)Cc1nc2c(Br)cc(Br)cc2c(=O)[nH]1 (stereo not given)	3	-11	0	11	.	-2
CCOc1ccccc1C(=O)OCC(=O)NCCc1ccc(OC)cc1	1	1	0	-16	-1	-22*
CCn1cc(CN2CCCC(CNS(=O)(=O)c3ccc(OC)cc3)C2)cn1 (stereo not given)	-6	-21	0	.	0	13
CCOC(=O)c1c(CSCc2ccccc2)oc2ccc(O)c(CN(C)C)c12	6	58*	0	-16	2	-26
COc1cccc(NC(=O)N(C)C[C@@H]2Oc3cc(C#Cc4ccccc4)ccc3S(=O)(=O)N([C@@H](C)CO)C[C@H]2C)c1	.	-4[16.7 µM]	0	-16	0	0
SMILES	ERAP1 HTS inh	HIV Env fusion	FGF22 binding	PGC1a acetyl inh	Cneo AK release	rRNA inh HTS
COC(=O)CSc1nnc(CNC(=O)c2ccc(S(=O)(=O)N(C)C)cc2)n1C	-1	1	43*	.	.	9
COc1cc(C(=O)Oc2cccc(C=O)c2)cc(OC)c1OC	.	.	.	5	1	.
Cc1noc(C)c1C(=O)NC(C)c1ccc(Cl)cc1Cl (stereo not given)	-4	5	0	-1	-2	10
O=C1CC(c2ccccc2F)c2c(c3ccccc3[nH]c2=O)O1 (stereo not given)	-3	-34	0	-3	.	17
CN(C(=O)CSc1nc(O)cc(=O)n1C1CCCC1)c1ccccc1	-2	12	0	7	1	13
O=C(CCc1ccccc1)Nc1sc2c(c1C(=O)O)CCCC2	4	2	0	-9	0	-32*
C[C@H](CO)N1C[C@H](C)[C@H](CN(C)C)OCCCC[C@H](C)Oc2ccc(NC(=O)c3ccccc3)cc2C1=O	.	6[16.7 µM]	.	20	.	0

Bioassay records: PubChem, Broad Institute
